Test results from ChEMBL document CHEMBL4359878, “Discovery of 4-piperazinyl-2-aminopyrimidine derivatives as dual inhibitors of JAK2 and FLT3” (Eur J Med Chem, 2019).
pIC50: −log10 of the molar value.

Each molecule was assayed on HL-60 (assay: Antiproliferative activity against human HL60 cells assessed as growth inhibition after 72 hrs by CCK-8 assay). Details: HL-60, 72 h.
Format: functional
Method in brief: (§1)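 CCK-8 viability readout. Cells were cultured in RPMI 1640 with 10% FBS and 1% penicillin/streptomycin and seeded at 3000 (HEL), 5000 (MV4-11) or 3000 (HL60) cells/well. Increasing compound concentrations were applied for 72 h, then CCK-8 was added for a further 3 h and absorbance read at 450 nm. Inhibition = (1−A_sample/A_control)×100, normalized to DMSO controls. Value is the mean of three independent measurements, obtained by curve fitting.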

Compound	GI50 [µM]
NS(=O)(=O)c1ccc(NC(=O)N2CCN(c3ccnc(Nc4ccc(N5CCOCC5)cc4)n3)CC2)cc1	> 50
CC(=O)c1ccc(NC(=O)N2CCN(c3ccnc(Nc4ccc(OCCCN5CCCC5)cc4)n3)CC2)cc1	29.4
CC(=O)c1ccc(NC(=O)N2CCN(c3ccnc(Nc4ccc(N5CCSCC5)cc4)n3)CC2)cc1	> 50
C1=N/C2=N/c3ccc(OCCN4CCCC4)c(c3)COC/C=C/COCc3cccc(c3)C(=C1)N2 [PACRITINIB]	1.4

What follows are molecules tested against T1, Receptor-type tyrosine-protein kinase FLT3 (Homo sapiens, UniProt P36888) (assay: Inhibition of N-terminal GST-tagged human FLT3 cytoplasmic domain (564 to 993 residues) expressed in baculovirus expression system musing FAM-labeled peptide as substrate preincubated for 10 mins followed by substrate addition measured after 1 hr in presence of ATP by mobility shift assay). Details: not given.
T1 sequence (P36888 whole entry): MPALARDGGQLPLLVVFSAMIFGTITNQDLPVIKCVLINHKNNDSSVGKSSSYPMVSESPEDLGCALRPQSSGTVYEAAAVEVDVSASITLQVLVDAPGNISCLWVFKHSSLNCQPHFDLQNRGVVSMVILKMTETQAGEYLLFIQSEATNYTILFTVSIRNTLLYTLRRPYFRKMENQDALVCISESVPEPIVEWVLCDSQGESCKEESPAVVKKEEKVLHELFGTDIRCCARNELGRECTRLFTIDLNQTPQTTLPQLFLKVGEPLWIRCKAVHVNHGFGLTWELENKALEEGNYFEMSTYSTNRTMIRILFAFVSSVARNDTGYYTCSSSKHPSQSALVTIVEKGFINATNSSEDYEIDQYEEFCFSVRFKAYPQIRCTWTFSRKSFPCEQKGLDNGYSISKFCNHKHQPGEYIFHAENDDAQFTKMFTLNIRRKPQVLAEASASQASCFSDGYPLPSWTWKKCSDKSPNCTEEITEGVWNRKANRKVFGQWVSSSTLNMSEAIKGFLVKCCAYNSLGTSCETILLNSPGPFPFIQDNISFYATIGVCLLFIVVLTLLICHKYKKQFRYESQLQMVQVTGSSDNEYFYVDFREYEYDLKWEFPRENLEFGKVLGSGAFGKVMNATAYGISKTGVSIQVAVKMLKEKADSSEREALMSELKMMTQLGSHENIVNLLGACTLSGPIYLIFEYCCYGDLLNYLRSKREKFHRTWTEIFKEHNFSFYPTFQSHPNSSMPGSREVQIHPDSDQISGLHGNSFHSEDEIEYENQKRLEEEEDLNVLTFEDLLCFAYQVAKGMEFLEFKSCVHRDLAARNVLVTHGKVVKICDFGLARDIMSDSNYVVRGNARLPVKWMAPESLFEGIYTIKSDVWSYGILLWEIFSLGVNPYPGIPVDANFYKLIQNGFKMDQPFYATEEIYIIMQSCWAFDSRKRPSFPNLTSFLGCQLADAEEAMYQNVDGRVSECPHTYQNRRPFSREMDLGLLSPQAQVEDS
Method in brief: (§2)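 Caliper mobility-shift assay with recombinant kinase in 50 mM HEPES pH 7.5, 0.0015% Brij-35. Compound was diluted from DMSO and preincubated with enzyme for 10 min at room temperature. FAM-labeled peptide plus ATP was then added and the reaction run for 1 h at 28 °C. It was stopped with an EDTA (50 mM) buffer. Conversion gave percent inhibition relative to max/min controls, and IC50 came from a four-parameter Hill fit. Duplicate wells were used.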

Compound	pIC50
NS(=O)(=O)c1ccc(NC(=O)N2CCN(c3ccnc(Nc4ccc(N5CCOCC5)cc4)n3)CC2)cc1	7.52
CC(=O)c1ccc(NC(=O)N2CCN(c3ccnc(Nc4ccc(OCCCN5CCCC5)cc4)n3)CC2)cc1	7.89
CC(=O)c1ccc(NC(=O)N2CCN(c3ccnc(Nc4ccc(N5CCSCC5)cc4)n3)CC2)cc1	7.40

These molecules were tested against Receptor-type tyrosine-protein kinase FLT3 (Homo sapiens) (UniProt P36888). Details: at 100 nM.

Compound	inhibition [%]
N#Cc1cccc(NC(=O)N2CCN(c3ccnc(Nc4ccc(N5CCOCC5)cc4)n3)CC2)c1	15.9
NS(=O)(=O)c1ccc(NC(=O)N2CCN(c3ccnc(Nc4ccc(N5CCOCC5)cc4)n3)CC2)cc1	79.7
COC(=O)c1ccc(NC(=O)N2CCN(c3ccnc(Nc4ccc(N5CCOCC5)cc4)n3)CC2)cc1	62.8
O=C(Nc1cccc(C(F)(F)F)c1)N1CCN(c2ccnc(Nc3ccc(N4CCOCC4)cc3)n2)CC1	36.5
CC(=O)c1ccc(NC(=O)N2CCN(c3ccnc(Nc4ccc(N5CCC(C)CC5)cc4)n3)CC2)cc1	54
CC(=O)c1ccc(NC(=O)N2CCN(c3ccnc(Nc4ccc(OCCCN5CCCC5)cc4)n3)CC2)cc1	83.2
O=C(Nc1ccc(C(=O)N2CCOCC2)cc1)N1CCN(c2ccnc(Nc3ccc(N4CCOCC4)cc3)n2)CC1	17.2
CC(=O)c1ccc(NC(=O)N2CCN(c3ccnc(Nc4ccc(N5CCSCC5)cc4)n3)CC2)cc1	77.6
O=C(Nc1ccc(F)cc1)N1CCN(c2ccnc(Nc3ccc(N4CCOCC4)cc3)n2)CC1	27.8
CC(=O)c1ccc(NC(=O)N2CCN(c3ccnc(Nc4ccc(OCCN5CCOCC5)cc4)n3)CC2)cc1	70.6
CCc1ccc(NC(=O)N2CCN(c3ccnc(Nc4ccc(N5CCOCC5)cc4)n3)CC2)cc1	27.4
NS(=O)(=O)c1ccc(NC(=O)N2CCN(c3ccnc(Nc4ccc(OCCN5CCCC5)cc4)n3)CC2)cc1	82
NC(=O)c1ccc(NC(=O)N2CCN(c3ccnc(Nc4ccc(OCCN5CCCC5)cc4)n3)CC2)cc1	74
O=C(Nc1ccc(C(F)(F)F)cc1)N1CCN(c2ccnc(Nc3ccc(N4CCOCC4)cc3)n2)CC1	36.5
CN1CCN(c2ccc(Nc3nccc(N4CCN(C(=O)Nc5ccc(S(N)(=O)=O)cc5)CC4)n3)cc2)CC1	86
CC(=O)c1ccc(NC(=O)N2CCN(c3ccnc(Nc4ccc(OCCN5CCCC5)cc4)n3)CC2)cc1	69

What follows are molecules tested on MV4-11 (assay: Antiproliferative activity against human MV4-11 cells assessed as growth inhibition after 72 hrs by CCK-8 assay). Details: MV4-11, 72 h.
Format: functional
Method in brief: as §1

Compound	GI50 [µM]
NS(=O)(=O)c1ccc(NC(=O)N2CCN(c3ccnc(Nc4ccc(N5CCOCC5)cc4)n3)CC2)cc1	> 50
CC(=O)c1ccc(NC(=O)N2CCN(c3ccnc(Nc4ccc(OCCCN5CCCC5)cc4)n3)CC2)cc1	11
CC(=O)c1ccc(NC(=O)N2CCN(c3ccnc(Nc4ccc(N5CCSCC5)cc4)n3)CC2)cc1	17.8
C1=N/C2=N/c3ccc(OCCN4CCCC4)c(c3)COC/C=C/COCc3cccc(c3)C(=C1)N2 [PACRITINIB]	1.6

These molecules were tested on HEL (assay: Antiproliferative activity against human HEL cells assessed as growth inhibition after 72 hrs by CCK-8 assay). Details: not given.
Format: functional
Method in brief: as §1

Compound	GI50 [µM]
NS(=O)(=O)c1ccc(NC(=O)N2CCN(c3ccnc(Nc4ccc(N5CCOCC5)cc4)n3)CC2)cc1	> 50
CC(=O)c1ccc(NC(=O)N2CCN(c3ccnc(Nc4ccc(N5CCC(C)CC5)cc4)n3)CC2)cc1	26.4
CC(=O)c1ccc(NC(=O)N2CCN(c3ccnc(Nc4ccc(OCCCN5CCCC5)cc4)n3)CC2)cc1	3.3
CC(=O)c1ccc(NC(=O)N2CCN(c3ccnc(Nc4ccc(N5CCSCC5)cc4)n3)CC2)cc1	4.7
CC(=O)c1ccc(NC(=O)N2CCN(c3ccnc(Nc4ccc(OCCN5CCOCC5)cc4)n3)CC2)cc1	8.9
NS(=O)(=O)c1ccc(NC(=O)N2CCN(c3ccnc(Nc4ccc(OCCN5CCCC5)cc4)n3)CC2)cc1	> 50
NC(=O)c1ccc(NC(=O)N2CCN(c3ccnc(Nc4ccc(OCCN5CCCC5)cc4)n3)CC2)cc1	> 50
CN1CCN(c2ccc(Nc3nccc(N4CCN(C(=O)Nc5ccc(S(N)(=O)=O)cc5)CC4)n3)cc2)CC1	> 50
CC(=O)c1ccc(NC(=O)N2CCN(c3ccnc(Nc4ccc(OCCN5CCCC5)cc4)n3)CC2)cc1	30.3
C1=N/C2=N/c3ccc(OCCN4CCCC4)c(c3)COC/C=C/COCc3cccc(c3)C(=C1)N2 [PACRITINIB]	1.1

What follows are molecules tested against T2, Tyrosine-protein kinase JAK2 (Homo sapiens, UniProt O60674) (assay: Inhibition of N-terminal His-tagged human JAK2 catalytic domain (826 to 1132 resiudes) expressed in baculovirus expression system at 100 nM using FAM-labeled peptide as substrate preincubated for 10 mins followed by substrate addition measured after 1 hr in presence of ATP by mobility shift assay relative to control). Details: not given.
Method in brief: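 Single-concentration (100 nM) percent inhibition in the mobility-shift JAK2 assay. Enzyme was preincubated with compound for 10 min at room temperature in HEPES pH 7.5/Brij-35 buffer. FAM-peptide and ATP were then added and the reaction run for 1 h at 28 °C before EDTA stop. Inhibition = (max−conversion)/(max−min)×100. Each compound was tested at least twice and the values averaged.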

T2 sequence (O60674 whole entry, the tested form may be a part): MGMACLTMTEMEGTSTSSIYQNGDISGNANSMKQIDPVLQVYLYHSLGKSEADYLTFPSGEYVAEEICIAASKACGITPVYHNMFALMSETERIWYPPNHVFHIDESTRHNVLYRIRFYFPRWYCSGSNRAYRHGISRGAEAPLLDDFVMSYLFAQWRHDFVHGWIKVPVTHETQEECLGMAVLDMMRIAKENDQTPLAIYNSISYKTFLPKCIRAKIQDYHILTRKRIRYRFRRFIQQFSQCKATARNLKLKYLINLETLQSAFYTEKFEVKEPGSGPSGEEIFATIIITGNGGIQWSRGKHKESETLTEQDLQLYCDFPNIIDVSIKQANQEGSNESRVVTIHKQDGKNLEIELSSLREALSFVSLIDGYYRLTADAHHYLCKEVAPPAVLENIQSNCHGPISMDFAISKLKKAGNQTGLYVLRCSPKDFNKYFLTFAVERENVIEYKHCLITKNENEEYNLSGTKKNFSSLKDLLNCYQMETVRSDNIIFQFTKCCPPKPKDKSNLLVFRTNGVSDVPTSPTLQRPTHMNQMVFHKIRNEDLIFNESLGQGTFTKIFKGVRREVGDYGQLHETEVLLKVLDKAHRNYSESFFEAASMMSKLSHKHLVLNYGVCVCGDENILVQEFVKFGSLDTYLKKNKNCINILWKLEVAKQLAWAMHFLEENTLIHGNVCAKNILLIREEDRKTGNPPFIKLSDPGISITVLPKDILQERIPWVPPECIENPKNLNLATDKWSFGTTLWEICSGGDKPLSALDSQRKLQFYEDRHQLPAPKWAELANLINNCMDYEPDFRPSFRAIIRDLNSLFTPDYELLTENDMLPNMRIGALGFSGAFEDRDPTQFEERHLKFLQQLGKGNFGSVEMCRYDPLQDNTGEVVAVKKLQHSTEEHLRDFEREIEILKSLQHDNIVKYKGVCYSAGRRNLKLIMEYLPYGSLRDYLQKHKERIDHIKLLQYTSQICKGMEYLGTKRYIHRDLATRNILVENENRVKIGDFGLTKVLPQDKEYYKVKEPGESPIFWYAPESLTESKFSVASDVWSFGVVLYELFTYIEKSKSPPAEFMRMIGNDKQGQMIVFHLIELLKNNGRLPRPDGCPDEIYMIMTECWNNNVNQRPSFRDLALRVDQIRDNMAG

Compound	inhibition [%]
N#Cc1cccc(NC(=O)N2CCN(c3ccnc(Nc4ccc(N5CCOCC5)cc4)n3)CC2)c1	8.1
NS(=O)(=O)c1ccc(NC(=O)N2CCN(c3ccnc(Nc4ccc(N5CCOCC5)cc4)n3)CC2)cc1	86
COC(=O)c1ccc(NC(=O)N2CCN(c3ccnc(Nc4ccc(N5CCOCC5)cc4)n3)CC2)cc1	64.4
O=C(Nc1cccc(C(F)(F)F)c1)N1CCN(c2ccnc(Nc3ccc(N4CCOCC4)cc3)n2)CC1	35.2
CC(=O)c1ccc(NC(=O)N2CCN(c3ccnc(Nc4ccc(N5CCC(C)CC5)cc4)n3)CC2)cc1	53
CC(=O)c1ccc(NC(=O)N2CCN(c3ccnc(Nc4ccc(OCCCN5CCCC5)cc4)n3)CC2)cc1	60.7
O=C(Nc1ccc(C(=O)N2CCOCC2)cc1)N1CCN(c2ccnc(Nc3ccc(N4CCOCC4)cc3)n2)CC1	20
CC(=O)c1ccc(NC(=O)N2CCN(c3ccnc(Nc4ccc(N5CCSCC5)cc4)n3)CC2)cc1	73.9
O=C(Nc1ccc(F)cc1)N1CCN(c2ccnc(Nc3ccc(N4CCOCC4)cc3)n2)CC1	54.8
CC(=O)c1ccc(NC(=O)N2CCN(c3ccnc(Nc4ccc(OCCN5CCOCC5)cc4)n3)CC2)cc1	61.7
CCc1ccc(NC(=O)N2CCN(c3ccnc(Nc4ccc(N5CCOCC5)cc4)n3)CC2)cc1	53.3
NS(=O)(=O)c1ccc(NC(=O)N2CCN(c3ccnc(Nc4ccc(OCCN5CCCC5)cc4)n3)CC2)cc1	59
NC(=O)c1ccc(NC(=O)N2CCN(c3ccnc(Nc4ccc(OCCN5CCCC5)cc4)n3)CC2)cc1	53
O=C(Nc1ccc(C(F)(F)F)cc1)N1CCN(c2ccnc(Nc3ccc(N4CCOCC4)cc3)n2)CC1	35.2
CN1CCN(c2ccc(Nc3nccc(N4CCN(C(=O)Nc5ccc(S(N)(=O)=O)cc5)CC4)n3)cc2)CC1	76
CC(=O)c1ccc(NC(=O)N2CCN(c3ccnc(Nc4ccc(OCCN5CCCC5)cc4)n3)CC2)cc1	45
C1=N/C2=N/c3ccc(OCCN4CCCC4)c(c3)COC/C=C/COCc3cccc(c3)C(=C1)N2 [PACRITINIB]	92

These molecules were tested against T2, Tyrosine-protein kinase JAK2 (assay: Inhibition of N-terminal His-tagged human JAK2 catalytic domain (826 to 1132 resiudes) expressed in baculovirus expression system using FAM-labeled peptide as substrate preincubated for 10 mins followed by substrate addition measured after 1 hr in presence of ATP by mobility shift assay). Details: not given.
Method in brief: as §2

Compound	pIC50
NS(=O)(=O)c1ccc(NC(=O)N2CCN(c3ccnc(Nc4ccc(N5CCOCC5)cc4)n3)CC2)cc1	8.03
CC(=O)c1ccc(NC(=O)N2CCN(c3ccnc(Nc4ccc(OCCCN5CCCC5)cc4)n3)CC2)cc1	7.19
CC(=O)c1ccc(NC(=O)N2CCN(c3ccnc(Nc4ccc(N5CCSCC5)cc4)n3)CC2)cc1	7.53
